# From ChEMBL document CHEMBL1153268 (Bioorg Med Chem Lett, 2009)
# Active and inactive are the calls of the source. No cut-off for these calls is given here.
# Assays:
# [1] = biological target: T1, Neurotensin receptor type 1 (Homo sapiens, UniProt P30989); assay: Agonist activity at NTR1 expressed in CHOK1 cells assessed as stimulation of calcium mobilization at 10 uM relative to neurotensin; format: functional, cell-based; conditions: CHO-K1
# Procedure, shortened: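 CHO-K1 cells stably expressing NTR1, plated 20,000/well 24 h before assay, washed and loaded with calcium-4 dye in HBSS/20 mM HEPES/2 mM probenecid, 1 h, 37 °C, 5% CO2. Compound added at 10 μM final (1% DMSO), triplicate.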
# [2] = biological target: T1, Neurotensin receptor type 1; assay: Agonist activity at NTR1 expressed in CHOK1 cells by calcium mobilization assay; format: functional, cell-based, CHO-K1
# T1 sequence (P30989 whole entry): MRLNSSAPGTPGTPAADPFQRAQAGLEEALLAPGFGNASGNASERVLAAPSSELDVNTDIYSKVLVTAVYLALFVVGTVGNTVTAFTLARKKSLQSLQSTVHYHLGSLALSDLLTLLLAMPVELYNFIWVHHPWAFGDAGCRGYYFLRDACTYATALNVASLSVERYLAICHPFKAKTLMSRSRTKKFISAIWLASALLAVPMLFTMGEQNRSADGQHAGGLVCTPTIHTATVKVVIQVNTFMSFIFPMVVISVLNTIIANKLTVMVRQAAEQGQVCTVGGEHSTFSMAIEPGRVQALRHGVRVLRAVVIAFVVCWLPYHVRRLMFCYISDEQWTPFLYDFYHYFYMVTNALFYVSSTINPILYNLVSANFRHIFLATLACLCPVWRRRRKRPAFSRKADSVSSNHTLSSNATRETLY
SMILES,Activity [1],EC50 [2] [nM]
CC[C@H](NC(=O)c1cc(-c2c(OC)cccc2OC)n(-c2ccnc3cc(Cl)ccc23)n1)C(=O)O,11%,–
CCCC[C@H](NC(=O)c1cc(-c2c(OC)cccc2OC)n(-c2ccnc3cc(Cl)ccc23)n1)C(=O)O,20%,–
CC[C@H](C)[C@H](NC(=O)c1cc(-c2c(OC)cccc2OC)n(-c2ccnc3cc(Cl)ccc23)n1)C(=O)O,inactive,–
COc1cccc(OC)c1-c1cc(C(=O)N[C@H](C(=O)O)C2CCCCC2)nn1-c1ccnc2cc(Cl)ccc12,inactive,–
COc1cccc(OC)c1-c1cc(C(=O)NCC(=O)O)nn1-c1ccnc2cc(Cl)ccc12,inactive,–
COc1ccccc1-c1cc(C(=O)N[C@@H](CC(C)C)C(=O)O)nn1-c1ccnc2cc(Cl)ccc12,86%,220
COc1cccc(OC)c1-c1cc(C(=O)N[C@H](CC(C)C)C(=O)O)nn1-c1ccnc2cc(Cl)ccc12,57%,986
CC(C)CC(NC(=O)OCC1c2ccccc2-c2ccccc21)C(=O)O (stereo not given),–,216
COc1cccc(OC)c1-c1cc(C(=O)N[C@@H](Cc2ccccc2)C(=O)O)nn1-c1ccnc2cc(Cl)ccc12,inactive,–
COc1cccc(OC)c1-c1cc(C(=O)N[C@@H](CC(C)C)C(=O)O)nn1-c1cccc2ccccc12,inactive,–
CC(C)C[C@H](NC(=O)Cn1ccc2cc(NS(=O)(=O)c3cccc4cccnc34)ccc21)C(=O)O,–,178
CC(C)C[C@H](NC(=O)c1cc(-c2ccccc2)n(-c2ccnc3cc(Cl)ccc23)n1)C(=O)O,62%,2040
COc1cccc(OC)c1-c1cc(C(=O)N[C@@H](CC(C)C)C(=O)O)nn1-c1ccnc2cc(Cl)ccc12,–,67
CCC[C@H](NC(=O)c1cc(-c2c(OC)cccc2OC)n(-c2ccnc3cc(Cl)ccc23)n1)C(=O)O,18%,–
CC(C)C[C@H](NC(=O)c1cc(-c2ccccc2OC(F)(F)F)n(-c2ccnc3cc(Cl)ccc23)n1)C(=O)O,84%,1210
COc1cccc(OC)c1-c1cc(C(=O)N[C@H](C(=O)O)C(C)C)nn1-c1ccnc2cc(Cl)ccc12,5%,–
